Experimental data pooled from the literature.
Compare with care: the assays were run in different laboratories.
Organism: Trypanosoma brucei
Observed: parasite growth

COc1cc(Nc2nccc(Nc3ccc4c(C)n[nH]c4c3)n2)cc(OC)c1OC — EC50: 631 nM
Nc1nc(N)c2nc(CNc3ccc(C(=O)c4ccccc4)cc3)cnc2n1 — inhibition (resazurin; 10 µM, 72 h): 76%
Clc1ccc2c(c1)N(CCCN1CCN(CCCc3ccccc3)CC1)c1ccccc1S2 — EC50: 775 nM
Nc1nc(N)c2nc(C(=O)NCc3ccccc3)cnc2n1 — inhibition (resazurin; 10 µM, 72 h): 19%
Cc1ccc2nc(-c3ccc(Cl)cc3)cn2c1 — EC90 (48 h): > 20000 nM
OC1c2ccccc2CCc2ccccc21 — EC50: 51300 nM
O=C(Nc1ccnc(C(F)(F)F)c1)Nc1cccc2c1OC(F)(F)O2 — IC50 (RHODESIENSE STIB900): 14000 nM
N=C(N)c1ccc(OCCCCCOc2ccc(C(=N)N)cc2)cc1 — EC90: 6.2 nM
COC(=O)C1CCN(C(=O)Cc2ccc(NCc3cnc4nc(N)nc(N)c4n3)cc2)CC1 — inhibition (resazurin; 10 µM, 72 h): 23%
Cc1ccc(C(=O)Nc2ccc(S(=O)(=O)O)c3cc(S(=O)(=O)O)cc(S(=O)(=O)O)c23)cc1NC(=O)c1cccc(NC(=O)Nc2cccc(C(=O)Nc3cc(C(=O)Nc4ccc(S(=O)(=O)O)c5cc(S(=O)(=O)O)cc(S(=O)(=O)O)c45)ccc3C)c2)c1 — IC50 (resazurin): 60 nM
COc1cc2c(cc1Nc1nc(Nc3ccsc3C(N)=O)c3cc[nH]c3n1)N(C(=O)CN(C)C)CCC2 — EC50: 631 nM
Nc1nc(N)c2nc(CNc3cccc4ccccc34)cnc2n1 — inhibition (resazurin; 10 µM, 72 h): 31%
Fc1ccc(-c2ncn(C3CCNCC3)c2-c2ccnc(Oc3ccc(Oc4ccccc4)cc3)n2)cc1 — EC50: 794 nM
COC(=O)C1CCN(C(=O)c2ccc(N(CCO)Cc3cnc4nc(N)nc(N)c4n3)cc2)CC1 — inhibition (resazurin; 10 µM, 72 h): 9%
O=C(Cn1ccnc1[N+](=O)[O-])NCc1ccccc1 — IC50: 96000 nM
Cc1cc(NC(=O)Nc2ccc3c(c2)OC(F)(F)O3)cc(C(F)(F)F)n1 — IC50 (RHODESIENSE STIB900): 5100 nM
COc1ccc(Oc2ccc(CNCc3cnc4nc(N)nc(N)c4n3)cc2)cc1 — inhibition (resazurin; 10 µM, 72 h): 31%
CCS(=O)(=O)N(C)c1ccc(NC(=O)c2cccc(C(=N)N)c2)cc1OCc1ccc(C(=N)N)cc1 — IC50: 500 nM
CN(C)CCCN1c2ccccc2Sc2ccc(Cl)cc21 — EC50 (blood stage): 4210 nM
COc1ccc(CNC(=O)c2ccc(CNCc3cnc4nc(N)nc(N)c4n3)cc2)cc1OC — inhibition (resazurin; 10 µM, 72 h): 36%
Cc1ccc2nc(-c3ccc(F)c(F)c3)c(CN3CCN(C4CCCCC4)CC3)n2c1 — EC90 (48 h): > 20000 nM
NC(=O)CN1C(=O)CNC2(C1=O)C1CC3CC(C1)CC2C3 (centres unmarked) — IC50 (pH 7.4, blood stage): 200000 nM
Cc1nn(C)c2cc(N(C)c3ccnc(Nc4cccc(S(N)(=O)=O)c4)n3)ccc12 — EC50: 316 nM
OC(c1ccccc1)c1ccccc1 — EC50: > 100000 nM
Nc1nccc(C#Cc2cncnc2Nc2ccc(OCc3cccc(F)c3)c(Cl)c2)n1 — EC50: 3160 nM
O=[N+]([O-])c1c(CS(=O)(=O)c2ccccc2)nc2c(-c3cccc(C(F)(F)F)c3)cc(Cl)cn12 — IC50 (resazurin; trypomastigote): 40 to 160 nM
Cc1c2ccc(N(C)c3ccnc(Nc4cccc(S(N)(=O)=O)c4)n3)cc2nn1C — EC50: 5010 nM
Cc1ccc2nc(-c3ccc(F)c(F)c3)c(CN3CCC(Cc4ccccc4)CC3)n2c1 — EC50 (48 h): 16600 nM
CS(=O)(=O)CCNCc1cc(-c2cc3c(Nc4ccc(OCc5cccc(F)c5)c(Cl)c4)ncnc3s2)cs1 — EC50: 794 nM
C#CCN(Cc1cnc2nc(N)nc(N)c2n1)c1ccc(C(=O)N2CCC(C(=O)OC)CC2)cc1 — inhibition (resazurin; 10 µM, 72 h): 23%
COc1cc(N2CCN(C(C)C)CC2)ccc1Nc1nc(Nc2ccc(F)cc2C(N)=O)c2cc[nH]c2n1 — EC50: 200 nM
Cc1ccc(C(=O)Nc2ccc(S(=O)(=O)O)c3cc(S(=O)(=O)O)cc(S(=O)(=O)O)c23)cc1NC(=O)c1cccc(NC(=O)Nc2cccc(C(=O)Nc3cc(C(=O)Nc4ccc(S(=O)(=O)O)c5cc(S(=O)(=O)O)cc(S(=O)(=O)O)c45)ccc3C)c2)c1 — IC50 (resazurin; RHODESIENSE STIB900): 35 nM
